Residues, ends and D or L forms follow the SMILES beside them. *: point of attachment. Cbz = O=C(OCc1ccccc1)*
Columns and labels:
Siah2 [1] = biological target: T1, Siah2 (Mus musculus, UniProt Q06986); test: In vivo auto-ubiquitination of Siah2 in 293T cells; format: cell-based; settings: MEN 25 µM or MG132 40 µM, 6 h
T1 sequence (Q06986 1-325): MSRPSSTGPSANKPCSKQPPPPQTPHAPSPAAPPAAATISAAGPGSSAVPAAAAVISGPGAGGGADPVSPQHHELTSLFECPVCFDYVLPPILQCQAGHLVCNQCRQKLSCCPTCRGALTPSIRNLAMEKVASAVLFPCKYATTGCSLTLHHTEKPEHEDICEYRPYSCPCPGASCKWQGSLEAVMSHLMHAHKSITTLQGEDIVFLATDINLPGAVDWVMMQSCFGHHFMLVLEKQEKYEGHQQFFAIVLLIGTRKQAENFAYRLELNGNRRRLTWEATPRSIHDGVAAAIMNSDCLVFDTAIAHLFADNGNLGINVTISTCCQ
Outline: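 293T cells (DMEM, 10% BS) were co-transfected with Flag-Siah2 with or without HA-ubiquitin and treated 24 h later. Cells were lysed in 2% SDS/TBS at 95°C for 10 min, diluted ninefold in 1% Triton X-100/2 mM EDTA, sonicated, precleared with protein G and clarified. Anti-Flag immunoprecipitation used 2 mg protein overnight at 4°C. After stringent washes, 8% SDS-PAGE was blotted with anti-HA and reprobed with anti-Flag.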

[2] = tested on: Human Microvascular Endothelial Cells (HMVEC); test: HMVEC tube formation with conditioned medium of treated SW1 cells; format: cell-based; settings: medium from SW1 cells treated 10 h under hypoxia; read after 16 h
Siah2 [3] = biological target: T1, Siah2; test: Siah steady-state levels in transfected 293T cells; format: cell-based
Outline: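 293T cells (DMEM, 10% BS) were transiently transfected with HA-Siah2 or Flag-Siah1a (1 µg) by calcium phosphate or Lipofectamine. They were treated 24 h later with test compound at several concentrations, with DMSO as control. Lysates were immunoblotted for the tag with β-actin as loading control, using fluorescent secondary antibodies and infrared scanning.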

HIF-1α [4] = test: HIF-1α protein level in 293T cells; format: cell-based; settings: hypoxia 1% O2, 5 h
GST-Siah2 [5] = biological target: T2, GST-Siah2 (Mus musculus, UniProt Q06986); test: Meso Scale electro-chemiluminescent Siah2 self-ubiquitination assay; format: biochemical
T2 sequence (Q06986 1-325): T1 sequence (Q06986 1-325)
Outline: (§1)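 Electrochemiluminescent format. GST-Siah2 or GST-RNF5 (5 pM final) is adsorbed onto glutathione-coated wells. Test compound is added in 100% DMSO. Reaction is started with a pre-charged ubiquitin-E1-E2 mix and runs 1 h at room temperature, then is stopped by Tris-buffered washes. SULFO-Tag antibody to ubiquitinated proteins is added and the signal is read. Library tested at 100 µM; hits confirmed by dose-response curves.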

SW1 melanoma cells = test: Semi-quantitative RT-PCR of HIF-1α and VEGF transcripts; format: cell-based, mouse
Siah1 = biological target: T3, Siah1 (Mus musculus, UniProt P61092); test: Siah1 ubiquitin ligase activity; format: biochemical
T3 sequence (P61092 1-282): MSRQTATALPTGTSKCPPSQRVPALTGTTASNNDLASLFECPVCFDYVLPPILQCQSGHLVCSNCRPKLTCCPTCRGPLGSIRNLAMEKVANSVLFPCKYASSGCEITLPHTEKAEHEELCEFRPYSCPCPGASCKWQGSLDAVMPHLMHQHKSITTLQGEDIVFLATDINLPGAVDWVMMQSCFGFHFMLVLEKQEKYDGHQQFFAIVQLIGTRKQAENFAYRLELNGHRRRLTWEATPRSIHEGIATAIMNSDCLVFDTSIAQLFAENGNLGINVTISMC

PHD3 = PHD3 level and half-life; format: cell-based, mouse
Outline: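 Immortalized MEFs are kept in 10% FBS with 0.1 mM non-essential amino acids and 0.2 mM 2-mercaptoethanol. Cells get test compound (25 µM), with or without 5 mM N-acetyl L-cysteine. PHD3 is blotted after 1% O2, 5 h; Spry2 under normoxia; HIF-1α in nuclear extracts. β-actin/lamin A are loading controls. For half-life, cycloheximide (20 µg/ml) is added after 5 h hypoxia and cells are harvested over time.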

SPRY2 = test: Spry2 expression in 293T cells transfected with Myc-Spry2 and HA-Siah2; format: cell-based; settings: 5 h
VEGF = VEGF secretion from SW1 melanoma cells; format: cell-based, mouse; settings: 10 h, ELISA
GST-Siah2 [6] = biological target: T2, GST-Siah2; test: In vitro protein-binding assay of GST-Siah2 with PHYL or Spry2
Outline: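 GST-Siah2 was affinity-purified onto glutathione-Sepharose 4B beads. Spry2 and PHYL were made by coupled in vitro transcription/translation in reticulocyte lysate with [35S]-methionine and mixed with the GST fusion on glutathione beads. Bound protein was resolved on 12% SDS-PAGE and detected by autoradiography.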

GST-RNF5 [7] = biological target: T4, GST-RNF5 (Homo sapiens, UniProt Q99942); test: In vitro ubiquitination assay, Western blot with anti-ubiquitin; format: biochemical; settings: 100 µM
T4 sequence (Q99942 whole entry): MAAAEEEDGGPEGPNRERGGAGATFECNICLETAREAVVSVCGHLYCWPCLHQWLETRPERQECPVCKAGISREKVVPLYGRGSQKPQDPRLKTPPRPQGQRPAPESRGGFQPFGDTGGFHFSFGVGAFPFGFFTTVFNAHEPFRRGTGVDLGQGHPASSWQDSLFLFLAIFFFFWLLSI
Outline: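 Bacterially expressed GST-RNF5 was purified on glutathione resin. The reaction buffer was 50 mM Tris-HCl pH 8.0, 5 mM MgCl2, 0.5 mM DTT and 2 mM NaF, with HA-ubiquitin (2 µg), 2 mM ATP, E1 (50 ng) and purified His-UbcH5b E2 (250 ng). Test compound was present at 100 µM, and reactions ran 45 min at 37°C.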

UACC903 melanoma tumors = test: UACC903 melanoma xenograft in nude mice; format: in vivo, mouse
Outline: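 UACC903 cells (1 × 10^6 in 100 µl PBS) are injected s.c. into the flank of 4-week-old male nude mice. From 1 week, test compound (2, 5 or 10 mg/kg; 0.1% DMSO final) is given i.p. twice weekly for 4 weeks, with tumors measured twice weekly. Harvested tumors: Z-fix, IHC for HIF-1α/pERK (HRP polymer, DAB, hematoxylin), TUNEL (peroxidase kit), and pERK/total ERK immunoblots.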

UACC903 melanoma cells = test: Spry2 and pERK levels in UACC903 melanoma cells; format: cell-based, human; settings: 5 h
Outline: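 UACC903 human melanoma cells are treated 5 h with a concentration series of test compound. Blots are probed overnight at 4°C and detected with fluorescent secondary antibodies. Total ERK or β-actin serves as loading control.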

GST-Siah2 [8] = biological target: T2, GST-Siah2; test: In vitro ubiquitination assay, Western blot with anti-ubiquitin; format: biochemical
Outline: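 GST-Siah2 (with GST-RNF5 and GST-Siah2 RING mutant in parallel), bacterially expressed, glutathione-purified. Reactions on glutathione beads in 50 mM Tris-HCl pH 8.0, 5 mM MgCl2, 0.5 mM DTT, 2 mM NaF, with HA-ubiquitin (2 µg), 2 mM ATP, E1 (50 ng) and His-UbcH5b (250 ng), 45 min, 37°C, with shaking. Test compound at 100 µM or a concentration series. Read-out: 8% SDS-PAGE, anti-ubiquitin blot; anti-GST for input.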

HIF-1α [9] = test: HIF-1α protein level in SW1 melanoma cells; format: cell-based; settings: SW1 mouse melanoma cells, hypoxia 1% O2, 5 h
GST-RNF5 [10] = biological target: T4, GST-RNF5; test: Meso Scale electro-chemiluminescent RNF5 ubiquitination assay; format: biochemical
Outline: as §1

How did the “Siah2 ubiquitination in vivo” value (Siah2 [1]) turn out when `CC(C)C[C@@H](C=O)NC(=O)[C@H](CC(C)C)NC(=O)[C@H](CC(C)C)NC(=O)OCc1ccccc1` [MG132] (Cbz-Leu-Leu-Leu-aldehyde) was run?
Its value is “increased the ubiquitinated and unubiquitinated forms of Siah2”.

`CC1=CC(=O)c2ccccc2C1=O` [compound 1, menadione] was tested. Which “tube formation of HMVEC cells” value [2] did it give?
Its value is “dose-dependent decrease in tube formation”.

What about the “steady-state levels of Siah2 / Siah1a” value (Siah2 [3]) of the same compound?
The value was “increase the steady-state levels of Siah2”.

And the HIF-1α expression (HIF-1α [4])?
Its HIF-1α expression is “reduced the expression of HIF-1α in a dose-dependent manner”.

And the IC50 (GST-Siah2 [5])?
The IC50 was 20 µM.

And the “level of HIF-1α transcripts” value (SW1 melanoma cells)?
Its value is “did not alter the level of HIF-1α transcripts”.

And the “transcription of VEGF” value (SW1 melanoma cells)?
The value was “inhibited the transcription of the HIF-1α target gene, VEGF”.

And the “Siah1 ubiquitin ligase activity” value (Siah1)?
Its value is “attenuated Siah1 ubiquitin ligase activity”.

And the “stabilization of PHD3 or Spry2, effect on HIF-1α, in presence of ROS scavenger” value (PHD3; MEF cells, 25 µM with 5 mM N-acetyl cysteine)?
The value was “not affected”.

What about the “steady state levels of endogenous PHD3” value (PHD3; MEF cells, hypoxia 1% O2, 5 h, increasing concentrations) of the same compound?
The value was “corresponding increase in the steady state levels of endogenous PHD3”.

What about the “increase of PHD3 or Spry2 expression in Siah KO cells” value (PHD3; Siah2 KO and Siah2/Siah1a DKO MEF, 25 µM) of the same compound?
Its value is “attenuated in the Siah2 KO and completely abolished in the Siah2/1a DKO cells”.

And the “Siah2-dependent decrease in SPRY2 expression” value (SPRY2)?
The value was “attenuated Siah2-dependent decrease in SPRY2 expression”.

What about the “level of VEGF secreted” value (VEGF) of the same compound?
The value was “proportionally reduced”.

And the “association of Siah2 with PHYL or Spry2” value (GST-Siah2 [6])?
Its value is “without affecting the association with PHYL or Spry2”.

What about the “RNF5 self-ubiquitination in vitro” value (GST-RNF5 [7]) of the same compound?
Its value is “did not reduce RNF5 self-ubiquitination activity”.

What about the “pERK levels in tumors” value (UACC903 melanoma tumors; IHC and immunoblot of xenograft tumors) of the same compound?
The value was “effectively reduced the levels of pERK”.

What about the “HIF-1α expression in tumors” value (UACC903 melanoma tumors; IHC of xenograft tumors) of the same compound?
The value was “lower levels of HIF-1α expression”.

And the “degree of apoptosis in tumors (TUNEL)” value (UACC903 melanoma tumors; xenograft tumors)?
Its value is “found to be higher”.

And the “ERK activity / phosphorylation” value (UACC903 melanoma cells)?
Its value is “ERK activity was decreased”.

And the SPRY2 level (UACC903 melanoma cells)?
The SPRY2 level was “increase in SPRY2 level”.

What about the “Siah2 ubiquitination in vivo” value (Siah2 [1]) of the same compound?
The value was “effectively inhibits Siah2 ubiquitination in vivo”.

And the “Siah2 auto-ubiquitination in vitro” value (GST-Siah2 [8]; 100 µM, new lots of compounds, Western blot)?
Its value is “strongest degree of Siah2 inhibition”.

And the “Siah2 auto-ubiquitination in vitro, dose dependence” value (GST-Siah2 [8]; GST-Siah2 on glutathione beads, increasing concentrations)?
The value was “attenuated in a dose-dependent manner”.

What about the HIF-1α expression (HIF-1α [9]) of the same compound?
Its HIF-1α expression is “effectively reduced the level of HIF-1α expression”.

And the IC50 (GST-RNF5 [10])?
The IC50 was greater than 100 µM.
